# Data published in ChEMBL document CHEMBL2062472, “N-(2-oxo-3-oxetanyl)carbamic acid esters as N-acylethanolamine acid amidase inhibitors: synthesis and structure-activity and structure-property relationships” (J Med Chem, 2012).
# Tests used:
# [1] = target: T1, N-acylethanolamine-hydrolyzing acid amidase (Rattus norvegicus, UniProt Q5KTC7); experiment: Inhibition of rat recombinant NAAA expressed in HEK293 cells using heptadecenoylethanolamide as substrate after 30 mins by LC/MS analysis; assay type: cell-based
# T1 sequence (Q5KTC7 whole entry): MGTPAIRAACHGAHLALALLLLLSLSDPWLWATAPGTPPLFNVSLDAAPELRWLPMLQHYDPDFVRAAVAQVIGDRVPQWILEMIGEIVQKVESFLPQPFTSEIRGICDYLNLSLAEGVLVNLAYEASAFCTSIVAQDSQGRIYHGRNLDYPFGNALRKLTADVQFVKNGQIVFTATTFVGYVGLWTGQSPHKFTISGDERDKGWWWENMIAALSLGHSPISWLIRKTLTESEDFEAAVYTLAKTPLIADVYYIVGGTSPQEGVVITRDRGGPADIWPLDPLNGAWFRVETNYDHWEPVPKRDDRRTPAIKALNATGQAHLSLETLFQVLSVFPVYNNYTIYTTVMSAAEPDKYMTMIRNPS
# Procedure, shortened: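 Recombinant rat NAAA incubated 30 min at 37 °C in 50 mM sodium hydrogen phosphate buffer pH 5.0 containing 0.1% Triton X-100, 3 mM DTT and heptadecenoylethanolamide substrate (50 mM as printed). The reaction was stopped with cold methanol containing 1 nmol heptadecanoic acid. Product was measured by LC/MS with negative ESI, selected ion monitoring at m/z 267.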
# [2] = Drug degradation in 0.01 M phosphate-buffered saline at pH 7.4 assessed as N-acylated L-serine product formation by HPLC-UV-MS analysis; assay type: physicochemical; settings: buffer
# Procedure, shortened: (§1)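 Compound incubated at 37 °C in 0.01 M phosphate buffer pH 5.0 or 0.01 M PBS pH 7.4 (μ = 0.15 M; 1% DMSO) for up to 3 days. Degradation products were followed by RP-HPLC-UV and ESI-MS on a C18 column with acetonitrile/10 mM ammonium acetate (pH 7.0) mobile phase. Products were quantified against calibration curves of pure standards.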
# Albumin = Albumin (Bos taurus, UniProt P02769); experiment: Apparent half life of the compound in bovine serum albumin in phosphate-buffered saline at pH 7.4; assay type: ADME; settings: cattle, read-out: t1/2(app)
# Albumin, sequence (P02769 whole entry): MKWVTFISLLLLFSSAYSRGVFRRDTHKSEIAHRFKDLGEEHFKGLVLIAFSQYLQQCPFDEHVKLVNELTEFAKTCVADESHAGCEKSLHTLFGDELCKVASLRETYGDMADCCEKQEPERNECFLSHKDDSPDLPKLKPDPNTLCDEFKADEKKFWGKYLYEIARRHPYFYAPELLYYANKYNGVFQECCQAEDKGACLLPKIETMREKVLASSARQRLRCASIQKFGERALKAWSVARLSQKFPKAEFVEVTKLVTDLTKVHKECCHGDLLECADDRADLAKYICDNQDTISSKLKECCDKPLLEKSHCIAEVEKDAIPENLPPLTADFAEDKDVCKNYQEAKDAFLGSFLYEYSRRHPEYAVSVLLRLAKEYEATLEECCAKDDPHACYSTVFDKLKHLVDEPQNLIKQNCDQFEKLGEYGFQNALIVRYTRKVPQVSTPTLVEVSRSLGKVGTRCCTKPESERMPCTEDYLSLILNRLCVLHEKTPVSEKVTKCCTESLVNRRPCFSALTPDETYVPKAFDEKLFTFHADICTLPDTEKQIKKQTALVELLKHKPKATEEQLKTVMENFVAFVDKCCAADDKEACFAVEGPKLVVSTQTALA
# Procedure, shortened: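 Compound incubated at 5–100 μM final (1% DMSO) at 37 °C in 20 mg/mL bovine serum albumin in PBS pH 7.4. Aliquots were quenched with 2 volumes of CH3CN, centrifuged, and analysed by RP-HPLC. Apparent t1/2 came from pseudo-first-order regression of log[compound] vs time.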
# [3] = Apparent Half life of the compound in 0.01 M phosphate buffer at pH 5 in presence of 3 mM DTT; settings: read-out: t1/2(app)
# [4] = Drug degradation in 0.01 M phosphate buffer at pH 5 assessed as N-acylated L-serine product formation by HPLC-UV-MS analysis; assay type: physicochemical; procedure, shortened: as §1
# [5] = Apparent Half life of the compound in 0.01 M phosphate buffer at pH 5; assay type: physicochemical; settings: read-out: t1/2(app)
# Procedure, shortened: (§2)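 Compound (from DMSO stock; 1% DMSO final) incubated at 1–100 μM final at 37 °C with shaking, ionic strength 0.15 M, in 0.01 M PBS pH 7.4 or 0.01 M phosphate buffer pH 5.0. Aliquots taken over time were analysed by RP-HPLC. Apparent t1/2 came from pseudo-first-order rate constants (linear regression of log[compound] vs time), reported as mean ± SD of three experiments.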
# [6] = Apparent half life of the compound in rat plasma by HPLC analysis; assay type: ADME, cell-free; settings: read-out: t1/2(app) (converted)
# Procedure, shortened: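 Pooled heparinized plasma from male Wistar rats was diluted to 80% (v/v) with PBS pH 7.4. Compound was added at 5–100 μM final (1% DMSO) and incubated at 37 °C with shaking. Aliquots were quenched with 2 volumes of CH3CN, centrifuged, and analysed by RP-HPLC. t1/2 came from log[compound]-vs-time regression, as mean ± SD of three experiments.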
# [7] = Apparent Half life of the compound in 0.01 M phosphate-buffered saline at pH 7.4; assay type: physicochemical; settings: read-out: t1/2(app); procedure, shortened: as §2
SMILES,IC50 [1] [nM],Drug degradation [2],half-life (Albumin) [min],half-life [3] [min],Drug degradation [4],half-life [5] [min],half-life [6] [min],half-life [7] [min]
O=C(NC1CCC1=O)OCc1ccccc1 (racemic),> 100000,,,,,,,
COc1ccc2cc(C(=O)N[C@H]3COC3=O)ccc2c1,,Active,< 1,19.1,Active,18.1,0.483,8.2
O=C(N[C@@H](CO)C(=O)O)OCc1ccccc1,> 100000,,,,,,,
CC(C)(C)OC(=O)N[C@H]1COC1=O,580,,19.6,39,,43.4,< 0.167,33.7
O=C(NCc1ccccc1)N[C@H]1COC1=O,15000,,4.6,25.1,,29.7,< 0.167,3.3
CC(C)(C)OC(=O)N[C@@H]1COC1=O,500,,,,,,,
C[C@H]1OC(=O)[C@H]1NC(=O)OC(C)(C)C,> 80000,,121,149,,217,0.217,143
C[C@H]1OC(=O)[C@@H]1NC(=O)OC(C)(C)C,4900,,,,,,,
O=C(N[C@H]1COC1=O)c1ccc(C(=O)Oc2ccccc2)cc1,,Active,2.7,19.5,Active,23.7,< 0.167,9.8

# Second part, the molecule after the results:
IC50 [1] [nM],Drug degradation [2],half-life (Albumin) [min],half-life [3] [min],Drug degradation [4],half-life [5] [min],half-life [6] [min],half-life [7] [min],SMILES
> 100000,,,,,,,,O=C(N[C@H](CO)C(=O)O)OCc1ccccc1
,Active,7,19,Active,23.1,< 0.167,18,O=C(CCc1ccccc1)N[C@H]1COC1=O
700,,,,,,,,O=C(N[C@@H]1COC1=O)OCc1ccccc1
190,,87.7,80.4,,93.8,< 0.167,80.7,C[C@@H]1OC(=O)[C@H]1NC(=O)OC(C)(C)C
